CRFBP-R2 block – antagonists of CRF-binding protein/CRF-R2 receptor complex. hit rate 0.59% among 350,000. inhibition, % at 11.8 µM. HEK293 CRF-R2/CRF-BP, CRF-induced calcium fluorescence;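 active means inhibition of the ligand-induced calcium signal above about 50% at the single tested concentration, limit read from the data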
SIRT5 inh – blocks human SIRT5 desuccinylation of peptide; Q9NXA8; Purified SirT5, succinyl-peptide AMC, trypsin-coupled fluorescence; inhibition, % at 15 µM; hit rate 1.1% among 330,000; AID 652115; in the data active means inhibition above about 15%
Target sequence (Q9NXA8 whole entry, looked up): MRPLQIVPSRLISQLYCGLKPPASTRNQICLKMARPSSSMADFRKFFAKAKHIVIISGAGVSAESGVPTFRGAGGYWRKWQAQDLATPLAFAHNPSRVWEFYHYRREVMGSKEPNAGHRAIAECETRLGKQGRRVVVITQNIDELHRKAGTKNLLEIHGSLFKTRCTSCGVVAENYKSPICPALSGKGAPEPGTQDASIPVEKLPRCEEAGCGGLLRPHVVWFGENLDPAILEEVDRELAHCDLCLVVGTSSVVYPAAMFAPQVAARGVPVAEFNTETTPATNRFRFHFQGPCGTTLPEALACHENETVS
PKA-R1A act – PKA-R1A complex activation | AID 504707 | P00514+P68181 | hit rate 0.083% among 340,000 | PKA-R1A dissociation, Cy5-IP20 fluorescence polarization; scaled: DMSO 0%, 113 µM cGMP 100% | activation, % at 11.4 µM;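 active means percent activation above the mean of all tested compounds plus 3 SD, cut at about 19% in these data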;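 further: higher means more PKAc released from R1A so a rise in polarization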
PKA-R2B act – activates the human PKA-R2B holoenzyme complex. activation, % at 11.4 µM. hit rate 0.079% among 340,000. PKA-R2B holoenzyme dissociation, Cy5-IP20 fluorescence polarization; R2B truncated from residue 108, S112A mutant; 0% DMSO only, 100% 113 µM cGMP. AID 504700. P22694+P31323;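 active means activation above a cutoff set at the mean over all compounds plus 3 SD, cut at about 18% in these data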;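 further: higher means more holoenzyme dissociation and a rise in polarization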
S100A4 inh HTS – inhibitors of human S100A4 binding to myosin IIA peptide; inhibition, % at 10.7 µM; hit rate 0.14% among 360,000; S100A4/TAMRA-MyoIIA peptide fluorescence polarization; P26447; AID 652163;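 active means mean inhibition of at least 70% across replicates, with every replicate also reaching that level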
Target sequence (P26447 whole entry, looked up): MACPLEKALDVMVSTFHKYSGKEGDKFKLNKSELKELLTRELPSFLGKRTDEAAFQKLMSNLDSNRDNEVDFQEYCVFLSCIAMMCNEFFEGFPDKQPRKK
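Material: S100A4 monomer protein / Buffer or medium: 50 mM HEPES pH 7.2, 10 mM CaCl2, 100 mM KCl / Times: 5 min incubation before reading / Benchmarks: neutral control DMSO, positive control TFP / Reagent: labelled myosin peptide probe, 5 nM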
* = called active by the depositor; x = not tested or not shown; ! = not active in a repeat. A selection: hits, their analogues and other compounds. The true share with any hit is near 1.5%.

SMILES	CRFBP-R2 block	SIRT5 inh	PKA-R1A act	PKA-R2B act	S100A4 inh HTS
O=S1(=O)CC(N2CCCC2)CN1Cc1cn(Cc2ccccc2)nn1 (stereo not drawn)	x	27.8*	x	x	-1.8
CCOC(=O)c1ccc(NC(=O)CN2C(=O)CSC2=O)cc1	102.2*	x	-9.3	-4.6	x
COc1ccc(NC(=O)Nc2ccc3c(c2)C(=O)N([C@@H](C)CO)C[C@H](C)[C@H](CN(C)Cc2ccccc2)OCCCC[C@@H](C)O3)cc1	x	-0.4	x	x	-1.2
Cn1c(=O)c2sccc2n2c(CCCC(=O)N3CCN(c4ccccn4)CC3)nnc12	4.3	-1.2	5.8	5.0	111.1*
O=C(Cn1cnc(S(=O)(=O)N2CCCC2)c1)Nc1cccc(Br)c1	5.8	18.9*	16.0	1.7	7.8
C[C@H]1CN([C@@H](C)CO)C(=O)Cc2cc(NS(=O)(=O)c3ccc(Cl)cc3)ccc2O[C@H]1CN(C)Cc1ccc(Oc2ccccc2)cc1	x	11.2	x	x	-24.7
C[C@@H]1CN([C@H](C)CO)C(=O)c2cc(NS(=O)(=O)c3cn(C)cn3)ccc2O[C@H]1CN(C)Cc1ccc(C(=O)O)cc1	x	5.6	x	x	2.6
COc1ccc([C@H]2CC(=O)C[C@@H](CCn3cc(-c4cccnc4)nn3)O2)cc1	x	33.3*	x	x	-9.5
Cc1ccc(S(=O)(=O)Nc2ccc3c(c2)CC(=O)N([C@H](C)CO)C[C@H](C)[C@H](CN(C)S(=O)(=O)c2cccs2)O3)cc1	x	3.0	x	x	-2.0
CS(=O)(=O)Nc1ccc2c(c1)[C@H]1C[C@H](CC(=O)NCc3ccccc3)O[C@H](CO)[C@H]1O2	3.3	16.1*	8.1	4.5	-0.8
CC1(C)CC(=O)C(N=Nc2ccc3ncsc3c2)=C(O)C1	6.6	x	-6.3	-2.6	x
CCNC(=O)C[C@@H]1CC[C@H]2[C@@H](COC[C@H](O)CN2C(=O)c2cccnc2)O1	x	17.4*	x	x	-45.1
CC(=O)N1[C@H](C(=O)N[C@H](C)c2ccccc2)[C@@H](CO)[C@@H]2Cn3c(cccc3=O)[C@@H]21	x	6.5	x	x	109.8*
O=C(NCc1cccc(Cl)c1)C1CCC(=O)N(CC2CCCCC2)C1 (stereo not drawn)	85.7*	1.2	2.9	-5.3	-11.6
COc1ccccc1C#Cc1ccc2c(c1)[C@@H]1[C@@H](CCN1C(=O)c1cccc(F)c1)[C@H](CO)N2	x	18.2*	x	x	6.9
O=C(CN1C(=O)NC2(CCCC2)C1=O)N1CCN(c2ccccc2O)CC1	9.3	17.8*	-5.5	2.0	1.4
O=C(NC1CCN(Cc2ccccc2)C1)c1cc(S(=O)(=O)N2CCOCC2)ccc1Cl (stereo not drawn)	17.2	0.2	7.5	-3.5	-3.7
COc1ccc(NC(=O)Nc2ccc3c(c2)C(=O)N([C@H](C)CO)C[C@@H](C)[C@@H](CN(C)Cc2ccc(-c4ccccc4)cc2)O3)cc1	x	18.7*	x	x	5.1
COCC(=O)N1[C@H](CO)[C@@H](c2ccccc2)C12CN(C(=O)c1ccc(F)cc1)C2	x	2.1	x	x	0.3
COc1ccc(NC(=O)N(C)C[C@H]2Oc3c(NC(=O)NC4CCCCC4)cccc3C(=O)N([C@H](C)CO)C[C@@H]2C)cc1	-26.8	-1.0	9.1	2.5	5.4
CN(C(=O)COC(=O)CCc1nc2ccccc2c(=O)[nH]1)C1CCS(=O)(=O)C1 (stereo not drawn)	52.9*	-1.6	3.5	1.8	-1.1
C[C@@H]1CN([C@@H](C)CO)C(=O)c2cc(/C=C/c3ccccc3)cnc2O[C@H]1CN(C)S(=O)(=O)c1cccs1	x	3.0	x	x	94.4*
CCCC#Cc1ccc2c(c1)O[C@@H](CN(C)C(=O)c1ccccc1F)[C@@H](C)CN([C@H](C)CO)S2(=O)=O	x	19.7*	x	x	26.9
CC(C)C(=O)Nc1ncc(Cc2ccccc2Cl)s1	-10.1	1.0	-7.0	-1.9	-0.2
O=C(CSc1n[nH]c(=O)n1Cc1ccco1)Nc1ccccc1	12.1	15.1*	x	x	-0.9
SMILES	CRFBP-R2 block	SIRT5 inh	PKA-R1A act	PKA-R2B act	S100A4 inh HTS
O=C(CCC(=O)N1CCCc2ccccc21)N1CCN(S(=O)(=O)c2ccccc2)CC1	0.1	x	3.2	1.4	x
O=C(C[C@H]1C[C@@H]2c3cc(NC(=O)Nc4ccccc4F)ccc3O[C@@H]2[C@H](CO)O1)NCc1ccncc1	x	0.6	x	x	12.0
CC1=NN(c2ccc([N+](=O)[O-])cc2)C(=O)/C1=C\N(C)C	9.2	x	7.4	-7.8	2.1
O=C(C[C@H]1CC[C@@H]2[C@H](COC[C@H](O)CN2Cc2cccc(F)c2)O1)NCc1cccc(F)c1	x	20.3*!	x	x	2.9
COc1ccc([Si](C)(C)[C@H]2[C@H](CCO)O[C@@]3(C(=O)N(Cc4ccc(NC(C)=O)cc4)c4ccccc43)[C@@H]2C)cc1	x	21.2*	x	x	-1.0
C[C@H]1CN([C@@H](C)CO)C(=O)CCCn2nncc2CO[C@@H]1CN(C)C(=O)Nc1ccccc1	x	28.0*	x	x	3.1
C[C@H](O)C#Cc1cnc2c(c1)C(=O)N([C@H](C)CO)C[C@H](C)[C@H](CN(C)Cc1ccc(-c3ccccc3)cc1)O2	x	3.6	x	x	-4.9
COc1ccccc1CNC(=O)C(=O)c1cn(CC(=O)N2CCCC2)c2ccccc12	-22.1	13.8	1.8	-6.3	3.3
C[C@@H]1CN([C@H](C)CO)C(=O)c2cc(NC(=O)Cc3ccccc3)ccc2O[C@@H]1CN(C)C(=O)Nc1ccc(F)cc1	x	0.7	x	x	4.8
O=C(Nc1ccccc1)[C@@H]1[C@@H](CO)[C@@H]2Cn3c(cccc3=O)[C@@H]2N1CC1CCOCC1	x	-2.0	x	x	-0.7
CSc1nccc(-c2sc(SC)c(C#N)c2-c2ccccc2)n1	4.7	-4.6	-8.6	-6.4	-2.6
CCCNC(=O)Nc1ccc2c(c1)C(=O)N(C)C[C@H](OC)[C@H](C)CN(C(=O)C1CCC1)[C@@H](C)CO2	x	-2.3	x	x	-16.3
Cc1c(-c2ccc(OCCN3CCOCC3)cc2)c(=O)oc2ccc3ccccc3c12	-13.9	18.6*	-16.4	-14.1	-2.9
COc1cc(C(=O)NCCCc2nc3ccccc3n2Cc2cc(C)ccc2C)cc(OC)c1OC	-41.6	19.4*	3.0	5.6	-0.4
CC(C)NC(=O)Nc1ccc2c(c1)CC(=O)N([C@@H](C)CO)C[C@H](C)[C@H](CN(C)C(=O)NC(C)C)O2	x	-2.1	x	x	-0.9
CC(=O)N(Cc1cccc(F)c1)C[C@H]1[C@@H](c2ccccc2)[C@@H](CO)N1C(C)=O	x	28.1*	x	x	-5.0
CCCNC(=O)C1(C)CCN(C(=O)C2(c3ccc(Cl)cc3)CCCC2)C1 (stereo not drawn)	x	x	x	x	3.6
CN(C)CCN1CCN(C2CN(Cc3cn(Cc4ccccc4C(F)(F)F)nn3)S(=O)(=O)C2)CC1 (stereo not drawn)	x	20.6*	x	x	-0.5
C=CCNC(=O)COc1ccc(Oc2ccccc2)cc1	8.5	-2.2	1.1	10.2	2.6
CC(C)(C)[S@](=O)N1Cc2cc(C(=O)NC3CCCCC3)nc(-c3cccc(Br)c3)c2[C@@H]1CCO	x	4.4	x	x	-130.2
